ChEMBL document CHEMBL5678806, “NMS-P937, an orally available, specific small-molecule polo-like kinase 1 inhibitor with antitumor activity in solid and hematologic malignancies” (Mol Cancer Ther, 2012)
Active and inactive are the calls of the source. The calls are words filed in the database; no cut-off is given here.

Columns and labels:
[1] = biological target: Cyclin-dependent kinase 4/cyclin D1 (Homo sapiens, UniProt P11802); assay: Inhibition of CDK4/CycD1 (unknown origin) in presence of [gamma-33P]ATP; type: protein-complex assay
[2] = biological target: Serine/threonine-protein kinase pim-2 (Homo sapiens, UniProt Q9P1W9); assay: Inhibition of PIM2 (unknown origin) in presence of [gamma-33P]ATP
[3] = biological target: Protein kinase C beta type (Homo sapiens, UniProt P05771); assay: Inhibition of PKC beta (unknown origin) in presence of [gamma-33P]ATP
[4] = biological target: Dual specificity mitogen-activated protein kinase kinase 1 (Homo sapiens) (UniProt Q02750); assay: Inhibition of N-terminal GST and C-terminal His6-tagged recombinant full-length human MEK1 expressed in E. coli assessed as residual activity at 0.1 uM relative to control
[5] = biological target: MAP kinase-activated protein kinase 5 (Homo sapiens) (UniProt Q8IW41); assay: Inhibition of N-terminal His6-tagged recombinant human full-length PRAK expressed in baculovirus infected Sf21 cells assessed as residual activity at 0.1 uM relative to control
[6] = biological target: Rho-associated protein kinase 1 (Homo sapiens) (UniProt Q13464); assay: Inhibition of N-terminal His6-tagged recombinant human ROCK-I (17 to 535 residues) expressed in baculovirus infected Sf21 cells assessed as residual activity at 0.1 uM relative to control
[7] = biological target: Casein kinase I isoform gamma-2 (Homo sapiens) (UniProt P78368); assay: Inhibition of N-terminal 6His-tagged recombinant human CK1gamma2 ( 18 to end residues) expressed in baculovirus infected Sf21 cells assessed as residual activity at 1 uM relative to control
[8] = biological target: Tyrosine-protein kinase Fgr (Homo sapiens) (UniProt P09769); assay: Inhibition of N-terminal His6-tagged recombinant human Fgr (2 to end residues) expressed in baculovirus infected Sf21 cells assessed as residual activity at 1 uM relative to control
[9] = biological target: Tyrosine-protein kinase Mer (Homo sapiens) (UniProt Q12866); assay: Inhibition of N-terminal GST-tagged recombinant human Mer (557 to 882 residues) expressed in baculovirus infected Sf21 cells assessed as residual activity at 1 uM relative to control
[10] = biological target: Ribosomal protein S6 kinase alpha-4 (Homo sapiens) (UniProt O75676); assay: Inhibition of N-terminal His6-tagged recombinant human MSK2 (2 to end residues) expressed in baculovirus infected Sf21 cells assessed as residual activity at 1 uM relative to control
DLD-1 = assay: Antiproliferative activity against human DLD-1 cells assessed as inhibition of cell growth incubated for 72 hrs by cell-titer glo assay; type: functional, cell-based; conditions: DLD-1, 72 h
How it was run: (§1)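 Cells seeded 10,000–30,000/cm² (adherent) or 100,000/mL (suspension) in medium with 10% fetal calf serum; after 24 h treated in duplicate with serial dilutions for 72 h. Viable cells read by CellTiter-Glo luminescence; IC50 from sigmoidal fit; at least two independent experiments.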

UO-31 = assay: Antiproliferative activity against human UO-31 cells assessed as inhibition of cell growth incubated for 72 hrs by cell-titer glo assay; type: functional, cell-based; conditions: UO-31, 72 h
SK-OV-3 = assay: Antiproliferative activity against human SK-OV-3 cells assessed as inhibition of cell growth incubated for 72 hrs by cell-titer glo assay; type: functional, cell-based; conditions: SK-OV-3, 72 h
[11] = Antiproliferative activity against human PL-21 cells assessed as inhibition of cell growth incubated for 72 hrs by cell-titer glo assay; type: functional, cell-based; conditions: PL-21, 72 h
How it was run: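 Cells from ATCC or ECACC, kept in supplier-recommended medium with 1% penicillin-streptomycin at 37°C, 5% CO₂. Seeded at 10,000–30,000/cm² (adherent) or 100,000/mL (nonadherent) in medium with 10% fetal calf serum. Dosed after 24 h in duplicate with serial dilutions. Viable cells read by CellTiter-Glo 72 h later. IC50 from sigmoidal fit. At least two independent experiments.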

DU-145 = assay: Antiproliferative activity against human DU-145 cells assessed as inhibition of cell growth incubated for 72 hrs by cell-titer glo assay; type: functional, cell-based; conditions: DU-145, 72 h; how it was run: as §1
UACC-257 = assay: Antiproliferative activity against human UACC-257 cells assessed as inhibition of cell growth incubated for 72 hrs by cell-titer glo assay; type: functional, cell-based; conditions: UACC-257, 72 h
SK-MEL-5 = assay: Antiproliferative activity against human SK-MEL-5 cells assessed as inhibition of cell growth incubated for 72 hrs by cell-titer glo assay; type: functional, cell-based; conditions: SK-MEL-5, 72 h
THP-1 = assay: Antiproliferative activity against human THP-1 cells assessed as inhibition of cell growth incubated for 72 hrs by cell-titer glo assay; type: functional, cell-based; conditions: THP-1, 72 h
KU812 cell line = assay: Antiproliferative activity against human KU812 cell line assessed as inhibition of cell growth incubated for 72 hrs by cell-titer glo assay; type: functional, cell-based; conditions: KU812, 72 h
How it was run: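 Cells seeded at 10,000–30,000/cm² (adherent) or 100,000/mL (nonadherent) in medium with 10% fetal calf serum; after 24 h, treated in duplicate with serial dilutions for 72 h. Viable cell number read by CellTiter-Glo luminescence; IC50 from sigmoidal fit; at least two independent experiments.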

[12] = Antiproliferative activity against human adriamycin-resistant RPMI-8226-ADR cells assessed as inhibition of cell growth incubated for 72 hrs by cell-titer glo assay; type: functional, cell-based
NHDF = assay: Induction of DNA damage in human NHDF cells assessed as H2AX phosphorylation at 0.5 to 1 uM incubated for 8 hrs by Western blotting analysis; type: toxicity, cell-based; conditions: dose 0.5-1 µM
A2780 [13] = assay: Induction of DNA damage in human A2780 cells assessed as H2AX phosphorylation at 0.5 to 1 uM incubated for 8 hrs by Western blotting analysis; type: functional, cell-based; conditions: dose 0.5-1 µM
[14] = Clearance in nu/nu mouse at 10 mg/kg, iv by LC-MS analysis; type: ADME, organism-based; conditions: in vivo
[15] = Cmax in Beagle dog at 5 mg/kg, iv by LC-MS analysis; type: ADME, organism-based, Canis lupus familiaris; conditions: in vivo
[16] = AUC in Sprague-Dawley rat at 10 mg/kg, iv by LC-MS analysis; type: ADME, organism-based; conditions: in vivo
[17] = Cmax in male cynomolgus monkey at 5 mg/kg, po by LC-MS analysis; type: ADME, organism-based, Macaca fascicularis; conditions: in vivo
[18] = Oral bioavailability in Beagle dog at 5 mg/kg by LC-MS analysis; type: ADME, organism-based, Canis lupus familiaris; conditions: in vivo
A2780 [19] = assay: Induction of cell cycle arrest in human A2780 cells assessed as accumulation of cells in G2/M phase by measuring NPM phosphorylation on Thr199 incubated for 24 hrs by Western blotting analysis; type: functional, cell-based; conditions: dose 0.02-0.2 µmol/L
How it was run: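 A2780 ovarian carcinoma cells treated 24 h with a range of concentrations, with DMSO and nocodazole controls. 20 µg protein extract separated by SDS-PAGE and immunoblotted with chemiluminescent detection. Probed for total and phospho-Thr210 PLK1, phospho-Ser10 histone H3, phospho-Thr199 NPM and phospho-Tyr15 CDK1. Total NPM, tubulin and total CDK1 served as loading controls.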

A2780 [20] = assay: Induction of mitosis in human A2780 cells xenografted in nu/nu mouse assessed as increased NPM phosphorylation on Thr199 at 60 mg/kg, po administered for 2 to 6 hrs by immunohistochemistry analysis; type: functional, organism-based; conditions: time 2-6 hrs

Chain of Casein kinase I isoform gamma-2 (Homo sapiens) (P78368 whole entry, looked up, canonical isoform): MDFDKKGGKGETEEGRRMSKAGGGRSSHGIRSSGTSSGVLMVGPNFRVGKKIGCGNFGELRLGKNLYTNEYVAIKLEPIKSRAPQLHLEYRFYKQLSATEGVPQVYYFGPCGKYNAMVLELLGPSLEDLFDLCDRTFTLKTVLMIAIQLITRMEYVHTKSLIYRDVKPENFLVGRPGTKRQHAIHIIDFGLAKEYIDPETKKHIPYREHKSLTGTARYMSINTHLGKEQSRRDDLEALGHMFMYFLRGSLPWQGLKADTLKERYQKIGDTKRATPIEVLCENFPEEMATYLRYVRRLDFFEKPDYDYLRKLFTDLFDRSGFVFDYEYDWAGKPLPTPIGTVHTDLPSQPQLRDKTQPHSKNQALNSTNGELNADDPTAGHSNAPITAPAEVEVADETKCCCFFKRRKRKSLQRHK
Chain of Rho-associated protein kinase 1 (Homo sapiens) (Q13464 2-1354 limits assumed): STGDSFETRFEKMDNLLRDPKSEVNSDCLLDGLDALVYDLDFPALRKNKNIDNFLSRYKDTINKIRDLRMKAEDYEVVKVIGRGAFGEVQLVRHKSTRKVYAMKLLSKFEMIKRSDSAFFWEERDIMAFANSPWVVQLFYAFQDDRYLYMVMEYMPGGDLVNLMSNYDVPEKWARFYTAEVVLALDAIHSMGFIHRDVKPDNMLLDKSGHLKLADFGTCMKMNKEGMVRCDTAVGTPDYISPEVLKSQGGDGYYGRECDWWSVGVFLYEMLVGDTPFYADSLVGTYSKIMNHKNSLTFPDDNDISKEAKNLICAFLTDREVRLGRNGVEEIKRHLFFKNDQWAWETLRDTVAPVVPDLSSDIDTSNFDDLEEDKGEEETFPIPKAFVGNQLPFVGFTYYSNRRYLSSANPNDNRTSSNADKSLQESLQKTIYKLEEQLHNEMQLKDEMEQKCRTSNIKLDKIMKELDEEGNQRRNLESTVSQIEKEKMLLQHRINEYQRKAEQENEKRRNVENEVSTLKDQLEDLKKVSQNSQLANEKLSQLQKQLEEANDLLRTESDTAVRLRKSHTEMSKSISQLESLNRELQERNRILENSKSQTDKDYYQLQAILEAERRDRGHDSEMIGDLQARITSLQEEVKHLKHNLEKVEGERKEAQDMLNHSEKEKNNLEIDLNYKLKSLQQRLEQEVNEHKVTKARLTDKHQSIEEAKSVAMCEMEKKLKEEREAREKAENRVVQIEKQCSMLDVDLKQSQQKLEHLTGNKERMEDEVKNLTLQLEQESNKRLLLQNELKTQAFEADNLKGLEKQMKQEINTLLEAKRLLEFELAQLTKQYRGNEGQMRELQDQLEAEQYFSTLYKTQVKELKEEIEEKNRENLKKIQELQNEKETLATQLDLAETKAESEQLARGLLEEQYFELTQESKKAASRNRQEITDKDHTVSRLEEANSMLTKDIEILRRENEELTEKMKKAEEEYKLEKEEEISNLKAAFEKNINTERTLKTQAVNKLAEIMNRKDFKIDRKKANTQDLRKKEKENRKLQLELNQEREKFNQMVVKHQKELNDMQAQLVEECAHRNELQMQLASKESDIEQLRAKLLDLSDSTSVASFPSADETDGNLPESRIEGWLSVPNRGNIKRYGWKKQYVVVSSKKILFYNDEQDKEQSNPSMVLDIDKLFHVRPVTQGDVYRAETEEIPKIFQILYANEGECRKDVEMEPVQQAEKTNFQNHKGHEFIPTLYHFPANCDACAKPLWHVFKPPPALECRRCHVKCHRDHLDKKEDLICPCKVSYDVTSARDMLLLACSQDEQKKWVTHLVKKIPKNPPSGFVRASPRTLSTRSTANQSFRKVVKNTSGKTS
Chain of Ribosomal protein S6 kinase alpha-4 (Homo sapiens) (O75676 whole entry, looked up): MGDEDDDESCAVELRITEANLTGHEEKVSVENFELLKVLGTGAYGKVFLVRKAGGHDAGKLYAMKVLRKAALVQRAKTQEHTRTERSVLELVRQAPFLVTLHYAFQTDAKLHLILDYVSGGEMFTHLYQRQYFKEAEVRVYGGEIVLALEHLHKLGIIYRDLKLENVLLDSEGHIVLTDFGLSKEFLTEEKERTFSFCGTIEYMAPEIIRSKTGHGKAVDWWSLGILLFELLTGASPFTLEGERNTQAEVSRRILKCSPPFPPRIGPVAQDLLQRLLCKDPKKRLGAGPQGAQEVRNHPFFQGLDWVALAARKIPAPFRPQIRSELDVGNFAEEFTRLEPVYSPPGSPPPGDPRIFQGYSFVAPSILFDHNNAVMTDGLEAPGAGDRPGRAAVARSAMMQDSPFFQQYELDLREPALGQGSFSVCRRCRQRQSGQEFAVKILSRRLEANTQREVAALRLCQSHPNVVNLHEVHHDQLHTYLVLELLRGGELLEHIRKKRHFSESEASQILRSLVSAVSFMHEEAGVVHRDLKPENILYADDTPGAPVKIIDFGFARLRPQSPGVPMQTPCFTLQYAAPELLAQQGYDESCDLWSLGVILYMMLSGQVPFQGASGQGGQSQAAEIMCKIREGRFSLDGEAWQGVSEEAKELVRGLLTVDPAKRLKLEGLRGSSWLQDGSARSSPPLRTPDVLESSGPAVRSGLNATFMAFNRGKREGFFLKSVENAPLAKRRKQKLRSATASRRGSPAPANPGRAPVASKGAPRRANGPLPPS
Chain of MAP kinase-activated protein kinase 5 (Homo sapiens) (Q8IW41 whole entry, the tested form may be a part): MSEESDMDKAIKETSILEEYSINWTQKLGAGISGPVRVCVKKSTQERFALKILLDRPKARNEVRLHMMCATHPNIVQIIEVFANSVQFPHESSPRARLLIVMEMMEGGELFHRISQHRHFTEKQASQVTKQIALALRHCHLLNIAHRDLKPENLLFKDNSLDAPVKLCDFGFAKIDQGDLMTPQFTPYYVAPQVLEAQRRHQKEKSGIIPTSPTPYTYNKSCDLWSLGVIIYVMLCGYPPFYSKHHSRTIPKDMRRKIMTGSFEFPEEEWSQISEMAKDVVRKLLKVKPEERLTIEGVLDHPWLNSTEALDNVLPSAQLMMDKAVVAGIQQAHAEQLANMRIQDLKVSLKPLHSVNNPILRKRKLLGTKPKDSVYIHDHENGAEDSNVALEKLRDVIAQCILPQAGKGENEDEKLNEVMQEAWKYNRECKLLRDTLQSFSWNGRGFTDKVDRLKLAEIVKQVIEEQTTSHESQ
Chain of Tyrosine-protein kinase Fgr (Homo sapiens) (P09769 2-529 limits assumed): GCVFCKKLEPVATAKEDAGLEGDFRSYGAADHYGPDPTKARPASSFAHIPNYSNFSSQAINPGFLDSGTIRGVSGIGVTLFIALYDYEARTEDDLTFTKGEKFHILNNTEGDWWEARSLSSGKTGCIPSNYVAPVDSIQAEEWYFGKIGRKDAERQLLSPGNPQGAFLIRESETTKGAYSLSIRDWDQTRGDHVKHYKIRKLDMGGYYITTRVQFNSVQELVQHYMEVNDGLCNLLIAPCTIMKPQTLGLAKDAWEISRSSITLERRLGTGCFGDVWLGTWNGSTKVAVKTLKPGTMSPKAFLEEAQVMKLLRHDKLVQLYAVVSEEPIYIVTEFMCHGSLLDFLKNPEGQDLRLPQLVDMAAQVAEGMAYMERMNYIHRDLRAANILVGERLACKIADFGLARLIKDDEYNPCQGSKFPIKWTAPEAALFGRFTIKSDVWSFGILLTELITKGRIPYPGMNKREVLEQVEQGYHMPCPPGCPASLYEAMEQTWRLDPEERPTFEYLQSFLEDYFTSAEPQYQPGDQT
Chain of Tyrosine-protein kinase Mer (Homo sapiens) (Q12866 whole entry, the tested form may be a part): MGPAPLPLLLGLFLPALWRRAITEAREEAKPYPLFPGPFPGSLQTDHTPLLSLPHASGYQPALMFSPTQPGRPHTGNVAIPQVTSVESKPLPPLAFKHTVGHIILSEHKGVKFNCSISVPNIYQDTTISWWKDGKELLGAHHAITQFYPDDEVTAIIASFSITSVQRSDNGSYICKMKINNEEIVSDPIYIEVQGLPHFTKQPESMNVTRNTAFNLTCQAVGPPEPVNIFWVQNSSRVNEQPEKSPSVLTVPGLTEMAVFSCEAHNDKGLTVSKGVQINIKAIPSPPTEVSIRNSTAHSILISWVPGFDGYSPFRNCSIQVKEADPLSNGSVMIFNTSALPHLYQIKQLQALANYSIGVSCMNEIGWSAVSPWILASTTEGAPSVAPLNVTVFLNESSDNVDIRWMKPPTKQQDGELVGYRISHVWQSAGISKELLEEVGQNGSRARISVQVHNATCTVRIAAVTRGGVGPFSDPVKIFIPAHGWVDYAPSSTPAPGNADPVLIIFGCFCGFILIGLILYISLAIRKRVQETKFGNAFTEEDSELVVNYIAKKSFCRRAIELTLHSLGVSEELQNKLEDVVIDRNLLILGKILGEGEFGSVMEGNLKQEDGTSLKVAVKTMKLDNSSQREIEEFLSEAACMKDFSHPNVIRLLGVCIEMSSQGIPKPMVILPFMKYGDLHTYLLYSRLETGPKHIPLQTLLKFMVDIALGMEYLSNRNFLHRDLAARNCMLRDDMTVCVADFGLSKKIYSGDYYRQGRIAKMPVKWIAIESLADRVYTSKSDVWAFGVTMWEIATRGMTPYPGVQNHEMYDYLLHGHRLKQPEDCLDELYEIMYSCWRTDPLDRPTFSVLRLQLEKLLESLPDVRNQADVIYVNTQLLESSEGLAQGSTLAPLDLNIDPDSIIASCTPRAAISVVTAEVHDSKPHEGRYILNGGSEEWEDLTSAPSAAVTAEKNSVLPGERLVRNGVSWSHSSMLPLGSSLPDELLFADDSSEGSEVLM
Chain of Serine/threonine-protein kinase pim-2 (Q9P1W9 whole entry): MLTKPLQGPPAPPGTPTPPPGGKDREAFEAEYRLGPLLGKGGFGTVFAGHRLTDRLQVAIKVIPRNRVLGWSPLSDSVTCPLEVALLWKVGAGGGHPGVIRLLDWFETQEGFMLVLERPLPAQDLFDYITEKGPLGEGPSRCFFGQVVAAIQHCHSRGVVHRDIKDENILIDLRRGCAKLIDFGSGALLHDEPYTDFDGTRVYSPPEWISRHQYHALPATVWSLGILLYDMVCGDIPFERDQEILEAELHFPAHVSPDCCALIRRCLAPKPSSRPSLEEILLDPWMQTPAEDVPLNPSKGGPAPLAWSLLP

Compound: CN1CCN(c2ccc(OC(F)(F)F)c(Nc3ncc4c(n3)-c3c(c(C(N)=O)nn3CCO)CC4)c2)CC1 [ONVANSERTIB]
- IC50 [1]: > 10000 nM
- IC50 [2]: > 10000 nM
- IC50 [3]: > 10000 nM
- Activity [4]: 113%
- Activity [5]: 126%
- Activity [6]: 145%
- Activity [7]: 69%
- Activity [8]: 85%
- Activity [9]: 64%
- Activity [10]: 85%
- IC50 (DLD-1): 329 nM
- IC50 (UO-31): 1130 nM
- IC50 (SK-OV-3): 191 nM
- IC50 [11]: 22 nM
- IC50 (DU-145): 252 nM
- IC50 (UACC-257): 441 nM
- IC50 (SK-MEL-5): 513 nM
- IC50 (THP-1): 32 nM
- IC50 (KU812 cell line): 20 nM
- IC50 [12]: 1310 nM
- Activity (NHDF): Toxic
- Activity (A2780 [13]): Active
- clearance [14]: 39.4 mL/min/kg
- Cmax [15]: 1700 nM
- AUC [16]: 13.8 µM·h
- Cmax [17]: 1900 nM
- F [18]: 63%
- Activity (A2780 [19]): Dose-Dependent Effect
- Activity (A2780 [20]): Active
